Results on four compounds are retold here after ChEMBL document CHEMBL1121813, “Dihydrochalcone sweeteners. A study of the atypical temporal phenomena” (1981).

What all share (type): functional
Assay [1] is filed under the species Homo sapiens. Nature of the assay: Intensity calculated on a weight basis relative to an 85500 ppm sucrose solution at a concentration of 1001 ppm (mean value). The method, boiled down:
(§1)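 Trained human panel tasted aqueous solutions of purity-checked (≥95 weight percent) compounds cleared for mutagenicity and mouse oral toxicity. Weight-basis intensity I_w = perceived intensity × (85500 ppm sucrose / compound concentration in ppm). The mean is reported with 2S_m limits; data deviating excessively at 95% confidence were rejected by the t-value method.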

For assay [2], the species on record is Homo sapiens. Description: Bitter character at a concentration of 1001 ppm (mean value). The method, boiled down: (§2)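 Trained human panel tasted aqueous solutions. Each judge reported whether there was an aftertaste and its character (sweet, bitter or bitter-sweet). The value is the percentage of judgments reporting a bitter aftertaste.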
For assay [3], the species on record is Homo sapiens. Nature of the assay: Experimentally determined perceived intensity of compound at a concentration of 1001 ppm (mean value). A digest of the protocol: (§3)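 Trained human sensory panel of judges tasted aqueous solutions of the compound. Samples had to be ≥95 weight % pure (HPLC, proton titration, Karl Fischer), non-mutagenic in five Salmonella typhimurium strains with and without microsomal activation, and non-toxic in a single-oral-dose mouse test. Perceived intensity (Ip) was read from time–intensity curves at 4- or 6-s intervals and averaged. Outliers at the 95% level were rejected by t-value. Values reported as mean (2Sm).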

For assay [4], the species on record is Homo sapiens. Nature of the assay: Sweet / Bitter character at a concentration of 1001 ppm (mean value).
Assay [5] is filed under the species Homo sapiens. Nature of the assay: Number of taste judgments per compound.
Assay [6] is filed under the species Homo sapiens. Nature of the assay: Percentage of judgments reporting an aftertaste at a concentration of 1001 ppm and character thereof; Sweet. The method, boiled down: (§4)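 Trained judges tasted aqueous solutions of the compounds, which had to be ≥95 weight percent pure and to have passed mutagenicity and single oral dose toxicity screening. The value is the percentage of panel judgments reporting an aftertaste. Where given, its character is recorded as sweet, bitter or bitter-sweet.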

For assay [7], the species on record is Homo sapiens. Description: Sweet character at a concentration of 1001 ppm (mean value).
For assay [8], the species on record is Homo sapiens. Description: Intensity calculated on a molar basis relative to a 0.25 M sucrose solution at a concentration of 1001 ppm (mean value). A digest of the protocol:
(§5)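 Panel-derived mean perceived intensity (Ip) converted to a molar basis by Im = Ip × (0.25 M / Y), where Y is the compound's molar concentration. Reference is a 0.25 M sucrose solution. Reported with limits of 2Sm.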

Assay [9] is filed under the species Homo sapiens. Nature of the assay: Sour character at a concentration of 1001 ppm (mean value).
The species named for assay [10] is Homo sapiens. Description: Salty character at a concentration of 1001 ppm (mean value).
Assay [11] is filed under the species Homo sapiens. Nature of the assay: Other taste character at a concentration of 1001 ppm (mean value). The method, boiled down:
(§6)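 Trained human panel tasted aqueous solutions of each compound. Aftertaste is scored as the percentage of judgments reporting one, with its character coded sweet (s), bitter (b) or bitter-sweet (bs).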

The species entered for assay [12] is Homo sapiens. Nature of the assay: Sweet character at a concentration of 33.4 ppm (mean value).
The species named for assay [13] is Homo sapiens. Description: Intensity calculated on a weight basis relative to an 85500 ppm sucrose solution at a concentration of 33.4 ppm (mean value). The method, boiled down: as §1
The species entered for assay [14] is Homo sapiens. Nature of the assay: Experimentally determined perceived intensity of compound at a concentration of 33.4 ppm (mean value). The method, boiled down: as §3
The species named for assay [15] is Homo sapiens. Nature of the assay: Bitter character at a concentration of 33.4 ppm (mean value). The method, boiled down: as §2
For assay [16], the species on record is Homo sapiens. Description: Sour character at a concentration of 33.4 ppm (mean value).
Assay [17] is filed under the species Homo sapiens. Nature of the assay: Sweet / Bitter character at a concentration of 33.4 ppm (mean value); 66/34.
For assay [18], the species on record is Homo sapiens. Description: Intensity calculated on a molar basis relative to a 0.25 M sucrose solution at a concentration of 33.4 ppm (mean value). The method, boiled down:
(§7)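 Trained human judges tasted aqueous solutions of the test compound; compounds were first required to be ≥95 weight percent pure and free of mutagenicity (five Salmonella typhimurium strains, ± microsomal activation) and of single oral dose mouse toxicity. Molar intensity I_m = perceived intensity × (0.25 M sucrose / compound molar concentration). The mean is reported with 2S_m limits; outliers were rejected at 95% confidence by t-value.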

Assay [19] is filed under the species Homo sapiens. Nature of the assay: Other taste character at a concentration of 33.4 ppm (mean value). A digest of the protocol: (§8)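 Trained human sensory panel (Swartz method) tasted dilute aqueous solutions of the compounds, which had to be ≥95 weight percent pure and free of mutagenicity and toxicity. Taste character is reported as the mean value with 2S_m limits. Data deviating excessively at the 95% confidence level were rejected by the t-value method.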

The species named for assay [20] is Homo sapiens. Description: Percentage of judgments reporting an aftertaste at a concentration of 33.4 ppm and character thereof.
The species entered for assay [21] is Homo sapiens. Description: Salty character at a concentration of 33.4 ppm (mean value).
Assay [22] is filed under the species Homo sapiens. Description: Sweet character at a concentration of 497 ppm (mean value).
Assay [23] is filed under the species Homo sapiens. Description: Percentage of judgments reporting an aftertaste at a concentration of 497 ppm and character thereof.
For assay [24], the species on record is Homo sapiens. Description: Intensity calculated on a weight basis relative to an 85500 ppm sucrose solution at a concentration of 497 ppm (mean value). A digest of the protocol: as §1
Assay [25] is filed under the species Homo sapiens. Description: Experimentally determined perceived intensity of compound at a concentration of 497 ppm (mean value). The method, boiled down:
as §3

For assay [26], the species on record is Homo sapiens. Description: Bitter character at a concentration of 497 ppm (mean value). A digest of the protocol: as §2
For assay [27], the species on record is Homo sapiens. Description: Sour character at a concentration of 497 ppm (mean value).
Assay [28] is filed under the species Homo sapiens. Description: Sweet / Bitter character at a concentration of 497 ppm (mean value); 0/100.
The species entered for assay [29] is Homo sapiens. Nature of the assay: Intensity calculated on a molar basis relative to a 0.25 M sucrose solution at a concentration of 497 ppm (mean value). The method, boiled down: as §7
Assay [30] is filed under the species Homo sapiens. Nature of the assay: Salty character at a concentration of 497 ppm (mean value).
Assay [31] is filed under the species Homo sapiens. Description: Other taste character at a concentration of 497 ppm (mean value). A digest of the protocol: as §8
For assay [32], the species on record is Homo sapiens. Description: Intensity calculated on a weight basis relative to an 85500 ppm sucrose solution at a concentration of 1000 ppm (mean value). A digest of the protocol: as §1
For assay [33], the species on record is Homo sapiens. Description: Bitter character at a concentration of 1000 ppm (mean value). A digest of the protocol:
as §2

The species entered for assay [34] is Homo sapiens. Nature of the assay: Other taste character at a concentration of 1000 ppm (mean value). The method, boiled down:
as §6

The species named for assay [35] is Homo sapiens. Nature of the assay: Experimentally determined perceived intensity of compound at a concentration of 1000 ppm (mean value). A digest of the protocol: as §3
For assay [36], the species on record is Homo sapiens. Nature of the assay: Sweet / Bitter character at a concentration of 1000 ppm (mean value); 75/25.
The species named for assay [37] is Homo sapiens. Description: Percentage of judgments reporting an aftertaste at a concentration of 1000 ppm and character thereof. A digest of the protocol:
as §4

For assay [38], the species on record is Homo sapiens. Nature of the assay: Sweet character at a concentration of 1000 ppm (mean value).
The species named for assay [39] is Homo sapiens. Description: Intensity calculated on a molar basis relative to a 0.25 M sucrose solution at a concentration of 1000 ppm (mean value). A digest of the protocol:
as §5

The species entered for assay [40] is Homo sapiens. Nature of the assay: Sour character at a concentration of 1000 ppm (mean value).
For assay [41], the species on record is Homo sapiens. Description: Salty character at a concentration of 1000 ppm (mean value).

SMILES strings stand for the structures.

Turning to `COc1ccc(CCc2noc3cc(OCC(=O)[O-])cc(O)c23)cc1O.[Na+]`, the IW in assay [1] is on record as 32. The Taste character was 22 in assay [2]; 75 in assay [4]; 66 in assay [7]; 0 in assay [9]; 0 in assay [10]; 12 in assay [11]. The same compound returned an IP in [3] of 0.38. Moreover, the Judgments in assay [5] came to 12; in [6], 100. For the same compound, the IM in assay [8] is 36.

As to `COc1ccc(C2CC(=O)c3c(O)cccc3O2)cc1O` (centres undefined), the Taste character in assay [12] was 62; in [15], 32; in [16], 6; in [17] it was 66; in assay [19], 0; in [21] it was 0. Moreover, in assay [13], the IW is 1700. Moreover, in [14], the IP is reported as 0.68. The Judgments in assay [5] is given as 8; in assay [20], 42. In addition, in [18], the IM was 1400.

Take `O=C([O-])COc1cc(O)c(C(=O)CCc2ccc3c(c2)OCO3)c(O)c1.[Na+]`: the Taste character in assay [22] was 0; in assay [26] it was 79; in assay [27], 0; in assay [28], 0; in assay [30], 0; in [31], 21. For the same compound, the Judgments in assay [23] was 100; in assay [5], 12. Moreover, the IW in assay [24] was 140. In assay [25], the IP turned out to be 0.83. In addition, the IM in assay [29] is 160.

For the compound `COc1ccc(CCC(=O)c2c(O)cc(OCCN)cc2O)cc1O`, the IW in assay [32] is listed as 86. The Taste character in [33] was determined as 25; in assay [34], 0; in assay [36] it was 75; in assay [38] it was 75; in [40], 0; in assay [41], 0. In assay [35], this compound yielded an IP of 1. Also, the Judgments came out at 1 in assay [5] and 100 in assay [37]. Also, the IM in assay [39] is listed as 87.
